Experimental data taken from PMC8752318 (Nano Today, 2022).

Legend:
[1] = test system: SARS-CoV-2 B.1.351 pseudovirus; settings: in vivo, ip
[2] = test system: SARS-CoV-2 B.1.617.2 pseudovirus; settings: in vivo, ip
STING-dependent IRF3 = settings: ref [44]; cited from earlier work
[3] = test system: IKBKE kinase-dependent activity of IRF3; settings: ref [44]; cited from earlier work
[4] = test system: RIG-I-like receptor (RLR) signaling pathway; assay: Transcriptome sequencing analysis of lymph node immune cells; assay type: in vivo, Balb/c mice; settings: WGCNA; AAS (Fig. 4g) or naked amantadine (Fig S7)
[5] = naked amantadine; ref [33], [54], [55]; cited from earlier work
[6] = test system: immunoregulatory cytokines such as interferons and tumor necrosis factors; settings: in vivo and in vitro, ref [29], [30], [31], [32]; cited from earlier work
[7] = test system: SARS-CoV-2 infection and symptomatology; settings: in vivo; cited from earlier work
DC 2.4 cells [8] = assay: DC 2.4 activation by flow cytometry; assay type: cell-based; settings: 10 μg/mL, 24 h
Summary of the method: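 DC 2.4 cells (1 × 10^6 per well) were cultured 12 h, then exposed to 10 μg test compound or tetrapeptide for 24 h. Staining used DAPI live/dead for viability, anti-CD40 and anti-CD86 for maturation, and anti-IL-4 and anti-TNF-α for function. At least 50,000 cells per sample were read by flow cytometry.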

[9] = naked amantadine; ref [33], [54], [55]; cited from earlier work; remark: listed apart in the source
animal model = settings: repeated injections with high dose; ref [28]; cited from earlier work
DC 2.4 cells [10] = assay: Cellular uptake inhibition; assay type: cell-based; settings: read-out: inhibition rate of AAS uptake by DCs
Summary of the method: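 DC 2.4 cells were grown in DMEM with 10% FBS and penicillin/streptomycin at 37 °C, 5% CO2, then seeded at 5 × 10^5 per well for 24 h. Cells were pretreated 1 h with 5 μM cytochalasin B or cytochalasin D, then given 5 μg Cy5-labelled AAS for 2 h. They were washed in PBS/2% FBS, fixed in 2% paraformaldehyde for 10 min, and Cy5 uptake was read by flow cytometry.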

**Q.** With `CCn1c(-c2nonc2N)nc2c(C#CC(C)(C)O)ncc(OC[C@H]3CCCNC3)c21` [GSK690693] as the molecule, how does the “decrease of neutralizing antibody against B.1.351 vs AAS+RBD group” value [1] read?
**A.** 7 fold

**Q.** What about the “decrease of neutralizing antibody against B.1.617.2 vs AAS+RBD group” value [2] of the same molecule?
**A.** 6 fold

**Q.** And the “inhibition of STING-dependent IRF3 activation” value (STING-dependent IRF3)?
**A.** inhibit the activation of STING-dependent IRF3

**Q.** What about the “inhibition of IKBKE kinase-dependent activity of IRF3 (GSK690693)” value [3] of the same molecule?
**A.** inhibit the IKBKE kinase-dependent activity of IRF3

**Q.** For `NC12CC3CC(CC(C3)C1)C2` [amantadine], which “protein-protein interaction (PPI) network key genes” value [4] is on record?
**A.** three RLR signaling pathway-related genes (Oasl2, RIG-I and IRF3) located in the central position

**Q.** What about the “half-life period in vivo” value [5] of the same molecule?
**A.** short half-life period

**Q.** And the “secretion of immunoregulatory cytokines” value [6]?
**A.** increase the secretion of multiple immunoregulatory cytokines

**Q.** What about the “prevention of SARS-CoV-2 infection and symptomatology” value [7] of the same molecule?
**A.** can prevent SARS-CoV-2 infection and symptomatology

**Q.** And the “immunostimulation activity against immune cells” value (DC 2.4 cells [8])?
**A.** possesses the immunostimulation activity

**Q.** And the water solubility [9]?
**A.** unsatisfactory water solubility

**Q.** And the adverse reactions (animal model)?
**A.** not observed

**Q.** With `C=C1[C@@H](C)[C@H]2[C@H](Cc3ccccc3)NC(=O)[C@]23OC(=O)/C=C/[C@H](O)CCC[C@@H](C)C/C=C/[C@H]3[C@@H]1O` [cytochalasin B] as the molecule, how does the inhibition at 5 µM (DC 2.4 cells [10]) read?
**A.** 11.7%

**Q.** Which inhibition at 5 µM (DC 2.4 cells [10]) does the source give for `C=C1[C@@H](C)[C@H]2[C@H](Cc3ccccc3)NC(=O)[C@]23[C@H](OC(C)=O)/C=C/[C@@](C)(O)C(=O)[C@@H](C)C/C=C/[C@H]3[C@@H]1O` [cytochalasin D] here?
**A.** 46%

**Q.** With `CN(C)c1ccc(C(=C2C=CC(=[N+](C)C)C=C2)c2ccccc2)cc1.CN(C)c1ccc(C(=C2C=CC(=[N+](C)C)C=C2)c2ccccc2)cc1.O=C(O)C(=O)O.O=C([O-])C(=O)O.O=C([O-])C(=O)O` [malachite green oxalate] as the molecule, how does the “decrease of neutralizing antibody against B.1.351 vs AAS+RBD group” value [1] read?
**A.** 4 fold
